Assay results published in ChEMBL document CHEMBL5252523, “Searching for New Leads for Tuberculosis: Design, Synthesis, and Biological Evaluation of Novel 2-Quinolin-4-yloxyacetamides” (J Med Chem, 2016).
Converted amounts (≈) assume the structure as drawn.

Test system: Mycobacterium tuberculosis
Assay: Antimycobacterial activity against Mycobacterium tuberculosis H37Rv ATCC 25618 expressing pATB45luc infected in PMA-stimulated human THP-1 cells assessed as inhibition of intracellular bacterial growth incubated for 4 days by BrightGlo luciferase assay
Assay type: functional, organism-based
Details: H37Rv ATCC 25618, THP-1, 96 h
Summary of the method: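 THP-1 cells grown in RPMI-1640 with 10% FBS, 1 mM pyruvate and 2 mM L-glutamine. Cells were PMA-differentiated (40 ng/ml) while infected with single-cell Mtb H37Rv-pATB45luc at MOI 1:1 for 4 h at 37 °C in a roller bottle, then washed four times. About 10000 cells/well were added onto pre-dispensed compound (max DMSO 0.5%) and incubated 4 days at 37 °C. Luciferase luminescence was read; IC50/IC90 came from nonlinear regression of dose-response curves.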

Structure (SMILES)	IC50 [µM]
COc1ccc2nc(C)cc(OCC(=O)Nc3ccc(Cl)cc3Cl)c2c1	0.79
COc1ccc2nc(C)cc(OCC(=O)Nc3cc(F)cc(F)c3)c2c1	0.4
COc1ccc2nc(C)cc(OCC(=O)Nc3ccccc3OC)c2c1	0.5

Same assay, conditions: H37Rv ATCC 25618, THP-1, 96 h, time 4 day

Structure (SMILES)	IC90 [µM]
COc1ccc2nc(C)cc(OCC(=O)Nc3ccc(Cl)cc3Cl)c2c1	> 50
COc1ccc2nc(C)cc(OCC(=O)Nc3cc(F)cc(F)c3)c2c1	2.51
COc1ccc2nc(C)cc(OCC(=O)Nc3ccccc3OC)c2c1	1.58

Test system: not listed separately
Assay: Artificial membrane permeability of the compound incubated for 3 hrs by HPLC analysis
Assay type: ADME
Details: PAMPA, read-out: permeability

Structure (SMILES)	Papp at 3 h [×10⁻⁶ cm/s]
COc1ccc2nc(C)cc(OCC(=O)Nc3cc(C)ccc3C)c2c1	81
COc1ccc2nc(C)cc(OCC(=O)Nc3cccc(C)c3)c2c1	35.5
COc1ccc2nc(C)cc(OCC(=O)NCc3cc(C)cc(C)c3)c2c1	< 0.3
Cc1cc(C)cc(NC(=O)COc2cc(C(F)(F)F)nc3c(C(F)(F)F)cccc23)c1	< 1
Cc1cc(C)cc(NC(=O)COc2cc(C)nc3ccc(F)cc23)c1	31
COc1ccc2nc(C)cc(OCC(=O)Nc3cc(OC)c(OC)c(OC)c3)c2c1	62
COc1ccc2nc(C)cc(OCC(=O)Nc3cc(C)nc(C)n3)c2c1	1.2
Cc1cc(C)cc(NC(=O)COc2cc(C(F)(F)F)nc3cc4c(cc23)OCO4)c1	< 3
COc1ccc2nc(C)cc(OCc3ccc4ccccc4n3)c2c1	47
COc1ccc2nc(C)cc(OCC(=O)Nc3ccccc3)c2c1	37
COc1ccc2nc(C)cc(OCC(=O)NNC(=O)c3ccncc3)c2c1	3.3
COc1ccc2nc(C)cc(OCC(=O)Nc3ccncc3)c2c1	56
Cc1cc(C)cc(NC(=O)COc2cc(C)nc3ccc(C(F)(F)F)cc23)c1	< 3
CCC(Oc1cc(C)nc2ccc(OC)cc12)C(=O)Nc1cc(C)cc(C)c1 (configuration not stated)	39

Test system: not listed separately
Assay: Stability of compound in CD1 mouse blood assessed as half life at 0.5 uM incubated upto 240 mins by LC-MS/MS analysis
Assay type: ADME, tissue-based
Details: not given
Summary of the method: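 Fresh CD1 mouse whole blood collected in EDTA tubes and spiked with compound. Three 300 μl aliquots were incubated at 37 °C. Supernatants were analysed by LC-MS/MS; analyte/internal standard ratios were normalised to time zero as % remaining, and half-life was taken from ln plots of % remaining.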

Structure (SMILES)	half-life at 0.5 µM [min]
COc1ccc2nc(C)cc(OCC(=O)Nc3cc(C)ccc3C)c2c1	< 5
COc1ccc2nc(C)cc(OCC(=O)Nc3cccc(C)c3)c2c1	< 5

Test system: not listed separately
Assay: Microsomal stability in mouse liver microsomes assessed as half life at 0.5 uM preincubated followed by NADPH addition and measured upto 30 mins by LC-MS/MS analysis
Assay type: ADME, Microsome
Details: not given

Structure (SMILES)	half-life at 0.5 µM [min]
Cc1ncc2n1-c1ccc(Cl)cc1C(c1ccccc1F)=NC2 [MIDAZOLAM]	< 5
COc1ccc2nc(C)cc(OCC(=O)Nc3cc(C)ccc3C)c2c1	< 5
COc1ccc2nc(C)cc(OCC(=O)Nc3cccc(C)c3)c2c1	< 5
COc1ccc2nc(C)cc(OCC(=O)Nc3ccccc3OC)c2c1	< 3

Test system: not listed separately
Assay: Cytotoxicity against human HepG2 cells assessed as cell growth inhibition incubated for 48 hrs by CellTiter-Glo reagent based analysis
Assay type: toxicity
Details: not given
Summary of the method: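 HepG2 cells kept in Eagle's MEM with 10% heat-inactivated FBS, 1% NEAA and penicillin/streptomycin, seeded at ~3000 cells/well onto pre-dispensed compound. Incubation was 48 h at 37 °C, 5% CO2. Plates were equilibrated to room temperature, CellTiter-Glo was added, and ATP luminescence was read after 10 min as the viability read-out.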

Structure (SMILES)	IC50 at 48 h [µM]
COc1ccc2nc(C)cc(OCC(=O)Nc3ccc(Cl)cc3Cl)c2c1	> 100
COc1ccc2nc(C)cc(OCC(=O)Nc3cc(C)ccc3C)c2c1	> 100
COc1ccc2nc(C)cc(OCC(=O)Nc3cccc(C)c3)c2c1	39.8
COc1ccc2nc(C)cc(OCC(=O)Nc3cc(F)cc(F)c3)c2c1	> 100
COc1ccc2nc(C)cc(OCC(=O)NCc3cc(C)cc(C)c3)c2c1	> 100
Cc1cc(C)cc(NC(=O)COc2cc(C(F)(F)F)nc3c(C(F)(F)F)cccc23)c1	> 100
Cc1cc(C)cc(NC(=O)COc2cc(C)nc3ccc(F)cc23)c1	63.1
COc1ccc2nc(C)cc(OCC(=O)Nc3cc(OC)c(OC)c(OC)c3)c2c1	> 100
COc1ccc2nc(C)cc(OCC(=O)Nc3cc(C)nc(C)n3)c2c1	> 100
Cc1cc(C)cc(NC(=O)COc2cc(C(F)(F)F)nc3cc4c(cc23)OCO4)c1	> 100
COc1ccc2nc(C)cc(OCc3ccc4ccccc4n3)c2c1	31.6
COc1ccc2nc(C)cc(OCC(=O)Nc3ccccc3)c2c1	39.8
COc1ccc2nc(C)cc(OCC(=O)NNC(=O)c3ccncc3)c2c1	> 100
COc1ccc2nc(C)cc(OCC(=O)Nc3ccncc3)c2c1	> 100
Cc1cc(C)cc(NC(=O)COc2cc(C)nc3ccc(C(F)(F)F)cc23)c1	> 100
COc1ccc2nc(C)cc(OCC(=O)Nc3ccccc3OC)c2c1	> 100
CCC(Oc1cc(C)nc2ccc(OC)cc12)C(=O)Nc1cc(C)cc(C)c1 (configuration not stated)	79.4

Test system: not listed separately
Assay: Chromatographic hydrophobicity index, log D of the compound in phosphate buffer at pH 7.4 by UV-HPLC analysis
Assay type: physicochemical
Details: not given

Structure (SMILES)	chromatographic logD
COc1ccc2nc(C)cc(OCC(=O)Nc3ccc(Cl)cc3Cl)c2c1	6.4
COc1ccc2nc(C)cc(OCC(=O)Nc3cc(C)ccc3C)c2c1	5.05
COc1ccc2nc(C)cc(OCC(=O)Nc3cccc(C)c3)c2c1	4.83
COc1ccc2nc(C)cc(OCC(=O)Nc3cc(F)cc(F)c3)c2c1	5.13
COc1ccc2nc(C)cc(OCC(=O)NCc3cc(C)cc(C)c3)c2c1	5.25
Cc1cc(C)cc(NC(=O)COc2cc(C(F)(F)F)nc3c(C(F)(F)F)cccc23)c1	7.73
Cc1cc(C)cc(NC(=O)COc2cc(C)nc3ccc(F)cc23)c1	5.79
COc1ccc2nc(C)cc(OCC(=O)Nc3cc(OC)c(OC)c(OC)c3)c2c1	3.95
COc1ccc2nc(C)cc(OCC(=O)Nc3cc(C)nc(C)n3)c2c1	3.24
Cc1cc(C)cc(NC(=O)COc2cc(C(F)(F)F)nc3cc4c(cc23)OCO4)c1	6.73
COc1ccc2nc(C)cc(OCc3ccc4ccccc4n3)c2c1	5.48
COc1ccc2nc(C)cc(OCC(=O)Nc3ccccc3)c2c1	4.28
COc1ccc2nc(C)cc(OCC(=O)NNC(=O)c3ccncc3)c2c1	1.48
COc1ccc2nc(C)cc(OCC(=O)Nc3ccncc3)c2c1	2.5
Cc1cc(C)cc(NC(=O)COc2cc(C)nc3ccc(C(F)(F)F)cc23)c1	6.67
COc1ccc2nc(C)cc(OCC(=O)Nc3ccccc3OC)c2c1	4.68
CCC(Oc1cc(C)nc2ccc(OC)cc12)C(=O)Nc1cc(C)cc(C)c1 (configuration not stated)	6.28

Test system: Mycobacterium tuberculosis
Assay: Antimycobacterial activity against Mycobacterium tuberculosis H37Rv ATCC 25618 assessed as inhibition of microbial growth incubated for 6 days by resazurin based assay
Assay type: functional
Details: H37Rv ATCC 25618, 144 h, time 6 day
Summary of the method: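 Ten two-fold dilutions made in neat DMSO, tested in Middlebrook 7H9 with the H37Rv inoculum. Controls: isoniazid from 4 μg/ml as positive control; rifampicin 1 μM as no-growth control. Plates sat sealed at 37 °C without shaking for 6 days.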

Structure (SMILES)	MIC [µM]
COc1ccc2nc(C)cc(OCC(=O)Nc3ccc(Cl)cc3Cl)c2c1	2
COc1ccc2nc(C)cc(OCC(=O)Nc3cc(C)ccc3C)c2c1	8
COc1ccc2nc(C)cc(OCC(=O)Nc3cccc(C)c3)c2c1	2
COc1ccc2nc(C)cc(OCC(=O)Nc3cc(F)cc(F)c3)c2c1	3
COc1ccc2nc(C)cc(OCC(=O)NCc3cc(C)cc(C)c3)c2c1	31
Cc1cc(C)cc(NC(=O)COc2cc(C(F)(F)F)nc3c(C(F)(F)F)cccc23)c1	> 250
Cc1cc(C)cc(NC(=O)COc2cc(C)nc3ccc(F)cc23)c1	15.6
COc1ccc2nc(C)cc(OCC(=O)Nc3cc(OC)c(OC)c(OC)c3)c2c1	62
COc1ccc2nc(C)cc(OCC(=O)Nc3cc(C)nc(C)n3)c2c1	> 250
Cc1cc(C)cc(NC(=O)COc2cc(C(F)(F)F)nc3cc4c(cc23)OCO4)c1	> 250
COc1ccc2nc(C)cc(OCc3ccc4ccccc4n3)c2c1	32
COc1ccc2nc(C)cc(OCC(=O)Nc3ccccc3)c2c1	2
COc1ccc2nc(C)cc(OCC(=O)NNC(=O)c3ccncc3)c2c1	62
COc1ccc2nc(C)cc(OCC(=O)Nc3ccncc3)c2c1	> 250
Cc1cc(C)cc(NC(=O)COc2cc(C)nc3ccc(C(F)(F)F)cc23)c1	> 250
COc1ccc2nc(C)cc(OCC(=O)Nc3ccccc3OC)c2c1	1.4
CCC(Oc1cc(C)nc2ccc(OC)cc12)C(=O)Nc1cc(C)cc(C)c1 (configuration not stated)	> 250

Test system: not listed separately
Assay: Kinetic aqueous solubility of compound in phosphate buffer at pH 7.4 incubated for 1 hrs by CLND assay
Assay type: physicochemical
Details: read-out: Kinetic_solubility

Structure (SMILES)	solubility kinetic at 1 h [µM]
COc1ccc2nc(C)cc(OCC(=O)Nc3ccc(Cl)cc3Cl)c2c1	20.5 (≈ 8.02 µg/mL)
COc1ccc2nc(C)cc(OCC(=O)Nc3cc(C)ccc3C)c2c1	45.5 (≈ 15.9 µg/mL)
COc1ccc2nc(C)cc(OCC(=O)Nc3cccc(C)c3)c2c1	193 (≈ 64.9 µg/mL)
COc1ccc2nc(C)cc(OCC(=O)Nc3cc(F)cc(F)c3)c2c1	13 (≈ 4.66 µg/mL)
COc1ccc2nc(C)cc(OCC(=O)NCc3cc(C)cc(C)c3)c2c1	92 (≈ 33.5 µg/mL)
Cc1cc(C)cc(NC(=O)COc2cc(C(F)(F)F)nc3c(C(F)(F)F)cccc23)c1	< 1
Cc1cc(C)cc(NC(=O)COc2cc(C)nc3ccc(F)cc23)c1	28 (≈ 9.47 µg/mL)
COc1ccc2nc(C)cc(OCC(=O)Nc3cc(OC)c(OC)c(OC)c3)c2c1	34 (≈ 14 µg/mL)
COc1ccc2nc(C)cc(OCC(=O)Nc3cc(C)nc(C)n3)c2c1	5 (≈ 1.76 µg/mL)
Cc1cc(C)cc(NC(=O)COc2cc(C(F)(F)F)nc3cc4c(cc23)OCO4)c1	< 1
COc1ccc2nc(C)cc(OCc3ccc4ccccc4n3)c2c1	21 (≈ 6.94 µg/mL)
COc1ccc2nc(C)cc(OCC(=O)Nc3ccccc3)c2c1	63 (≈ 20.3 µg/mL)
COc1ccc2nc(C)cc(OCC(=O)NNC(=O)c3ccncc3)c2c1	≥ 375
COc1ccc2nc(C)cc(OCC(=O)Nc3ccncc3)c2c1	91.5 (≈ 29.6 µg/mL)
Cc1cc(C)cc(NC(=O)COc2cc(C)nc3ccc(C(F)(F)F)cc23)c1	10 (≈ 3.88 µg/mL)
CCC(Oc1cc(C)nc2ccc(OC)cc12)C(=O)Nc1cc(C)cc(C)c1 (configuration not stated)	123 (≈ 46.6 µg/mL)

Test system: not listed separately
Assay: Microsomal stability in human liver microsomes assessed as half life at 0.5 uM preincubated followed by NADPH addition and measured upto 30 mins by LC-MS/MS analysis
Assay type: ADME, Microsome
Details: not given

Structure (SMILES)	half-life at 0.5 µM [min]
Cc1ncc2n1-c1ccc(Cl)cc1C(c1ccccc1F)=NC2 [MIDAZOLAM]	9
COc1ccc2nc(C)cc(OCC(=O)Nc3cc(C)ccc3C)c2c1	24
COc1ccc2nc(C)cc(OCC(=O)Nc3cccc(C)c3)c2c1	23
COc1ccc2nc(C)cc(OCC(=O)Nc3ccccc3OC)c2c1	16
